PAD4 inh = human PAD4 inhibitors, primary screen, biochemical, fluorescence polarization, 1536-well format. Protein-arginine deiminase type-4 (Homo sapiens), Q9UM07. 330,000 compounds, 0.41% hits. recombinant PAD4, RCA probe fluorescence polarization. inhibition, % at 6.36 µM;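 active = percent inhibition above a cutoff equal to the mean of all tested compounds plus 3 SD, cut at about 15% in these data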;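 also: 0% = PAD4 with RCA probe and DMSO and 100% = probe without PAD4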
Apaf-1 inh = inhibitors of human Apaf-1 apoptosome, primary screen, biochemical, DEVD-Rh110 fluorescence, uHTS; 330,000 compounds, 0.71% hits; reconstituted apoptosome caspase-3 activity; Apoptotic protease-activating factor 1 (Homo sapiens), O14727; inhibition, % at 20 µM; active = inhibition of at least 40% at 20 µM;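 also: plate controls were DMSO wells for no effect and DEVD-CHO caspase inhibitor wells for full effect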
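System: Apoptosome proteins | Medium: Hepes pH 7.5 with detergent and BSA | Also added: Cytochrome c trigger plus (Z-DEVD)2-Rh110 caspase-3 substrate | Incubation: 30 min compound preincubation, 50 min activation, room temperature | Detection: Rhodamine 110 fluorescence at Ex 480/Em 540 nm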
TDP2 absorb = human TDP2 enzyme inhibitors, primary screen, biochemical, epi absorbance, recombinant enzyme | T5PNP hydrolysis, p-nitrophenol absorbance 415 nm | inhibition, % at 12.8 µM | 370,000 compounds, 0.34% hits;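 active = inhibition above the mean of all tested compounds plus 3 SD, set per campaign, cut at about 25% in these data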;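 also: 0% = DMSO with enzyme and 100% = buffer with substrate but no TDP2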
Target sequence (O95551 whole entry, looked up): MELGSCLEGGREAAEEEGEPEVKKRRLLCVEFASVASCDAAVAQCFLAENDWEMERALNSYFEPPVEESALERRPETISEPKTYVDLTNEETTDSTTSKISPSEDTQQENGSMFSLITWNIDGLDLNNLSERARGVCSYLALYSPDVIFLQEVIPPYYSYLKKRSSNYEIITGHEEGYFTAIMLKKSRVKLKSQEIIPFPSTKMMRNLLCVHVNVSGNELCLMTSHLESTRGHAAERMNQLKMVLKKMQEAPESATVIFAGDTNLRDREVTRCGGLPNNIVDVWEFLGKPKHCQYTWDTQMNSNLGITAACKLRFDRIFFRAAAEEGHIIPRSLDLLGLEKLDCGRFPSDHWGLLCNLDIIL
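System – recombinant human TDP2 · Amount – 120 nM TDP2 per well · Buffer or medium – Mg2+-containing Tris-HCl buffer, pH 7.5 · Reagent – T5PNP substrate, 5 mM · Dosing – 12.8 µM single point, 1% DMSO · Incubation – 2 h at 37 °C · Measured by – epi absorbance · Read-out basis – percent inhibition · Benchmarks – high control without enzyme, low control DMSO plus TDP2 · Repeats – singlicate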
GSTO1 counter = inhibitors of recombinant GSTO1, primary screen, counter-screen for RBBP9 inhibitor project, biochemical, fluorescence polarization; activity-based probe fluorescence polarization; 300,000 compounds, 1.1% hits; Glutathione S-transferase omega-1 (Homo sapiens), P78417; inhibition, % at 5.96 µM;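 active = inhibition above the campaign mean inhibition plus 3 SD, cut at about 35% in these data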;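 also: 0% = GSTO1-1 with DMSO and 100% = wells lacking GSTO1-1 enzyme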
Target sequence (P78417 whole entry, looked up): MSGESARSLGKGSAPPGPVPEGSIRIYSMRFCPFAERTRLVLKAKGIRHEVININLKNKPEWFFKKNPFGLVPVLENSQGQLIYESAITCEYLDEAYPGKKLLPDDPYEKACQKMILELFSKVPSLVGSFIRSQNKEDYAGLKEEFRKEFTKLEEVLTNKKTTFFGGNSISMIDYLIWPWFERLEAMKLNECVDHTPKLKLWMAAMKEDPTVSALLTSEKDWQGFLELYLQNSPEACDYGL
CTSL1 counter = Fasciola hepatica cathepsin L1 inhibitors, primary screen, counter-screen for PFM18AAP inhibitor project, biochemical, QFRET, fluorogenic peptide substrate; recombinant F. hepatica cathepsin L1, Z-Leu-Arg-MCA fluorescence; inhibition, % at 5.96 µM; 300,000 compounds, 0.49% hits; AID 1906, 2009;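 active = inhibition above the mean of all tested compounds plus 3 SD, set per screening campaign, cut at about 17% in these data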;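 also: 0% = plate median of test compound wells and 100% = 1 µM Z-Phe-Ala-diazomethylketone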
PAD4 FP conf = human PAD4 inhibitors, confirmation, biochemical, fluorescence polarization | shares compounds with PAD4 inh | recombinant PAD4, RCA probe fluorescence polarization | inhibition, % at 6.36 µM | 1,200 compounds, 28% hits | AID 488796, 2010;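 active = mean inhibition across replicates above the hit cutoff set by the earlier primary screen, cut at about 15% in these data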;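 also: inhibitors block active-site labeling by the probe so polarization falls; 0% = PAD4 with probe and DMSO and 100% = probe without PAD4 enzyme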
Starred values were filed as active, the others as inactive; nt = not tested or not shown; + = active, no number. Hits are enriched below; roughly 1.8% of the tested compounds scored in any of these assays.

SMILES	PAD4 inh	Apaf-1 inh	TDP2 absorb	GSTO1 counter	CTSL1 counter	PAD4 FP conf
COc1ccc(/C=C(\NC(=O)c2ccccc2)C(=O)N2CCN(C)CC2)cc1OC	1.9	-5.6	-8.0	-7.2	0.6	nt
CCC(=O)N(Cc1cc(=O)[nH]c2ccccc12)c1ccccc1C	17.6*	-23.3	0.9	-3.8	-3.3	21.5*
O=C(NC1CCCCN(Cc2ccc(Cl)cc2)C1=O)c1ccccc1-c1ccc(Cl)c(Cl)c1 (stereo not given)	nt	nt	12.1	nt	nt	nt
CCc1ccc(/C=N/n2c(COc3ccccc3)n[nH]c2=S)cc1	32.1*	18.2	9.8	-0.9	-6.5	12.9
CCOc1ccc(N2C(=O)CC(Sc3ccccc3C(=O)O)C2=O)c([N+](=O)[O-])c1 (stereo not given)	26.2*	12.3	-1.0	14.4	-4.2	12.6
O=[N+]([O-])c1ccc2nc(-c3ccccc3)n(OCc3ccc(Cl)cc3)c2c1	84.1*	11.7	-2.8	-0.4	-1.1	4.0
CCN(CC)S(=O)(=O)c1ccc(Cl)c(C(=O)Nc2cc(C)nn2-c2ccccc2C(F)(F)F)c1	18.2*	-0.8	nt	6.9	0.4	-3.0
COC(=O)C1=C(C)N(Cc2ccc(C(F)(F)F)cc2)C(=NCc2ccccc2)NC1c1cccc(Cl)c1 (stereo not given)	nt	nt	-0.7	nt	nt	nt
Cc1n[nH]c(C)c1N1C(=O)c2cccc3c(N4CCCCCC4)ccc(c23)C1=O	38.2*	6.8	-2.6	13.2	-1.6	26.7*
CC1CCN(c2ccc(C(=O)O)cc2NS(=O)(=O)c2ccccc2[N+](=O)[O-])CC1	nt	nt	6.3	nt	nt	nt
Cc1cccc2c1N(C(=O)CN1C(=O)c3ccccc3C1=O)C(C)(C)c1ssc(=S)c1-2	26.8*	14.8	6.5	4.6	1.6	39.8*
O=C(O)CC(SCC(=O)Nc1ccc(Cl)c(S(=O)(=O)N2CCOCC2)c1)C(=O)O (stereo not given)	21.3*	-15.7	-2.1	-4.4	-4.8	5.3
CC(=O)c1ccc(Sc2nnnn2-c2ccccc2)c([N+](=O)[O-])c1	16.6*	9.9	7.6	13.2	1.7	13.6
CS(=O)(=O)N1N=C(c2cccs2)CC1c1ccccc1 (stereo not given)	30.4*	-5.1	6.2	1.1	-1.9	1.8
CCCCCCCCn1ccc(=N)cc1	0.5	-14.6	2.9	3.5	0.0	nt
CCSc1ccc(-c2nn(-c3ccccc3)cc2/C=C(/C#N)C(=O)NC)cc1	15.5*	nt	9.2	-15.7	-3.3	23.0*
O=C(Nc1ccccc1)Nc1cccc2ccccc12	-7.0	-19.5	9.5	-4.5	3.5	nt
c1ccc(CCn2c3ccccc3c3nnc(SCc4ccc5nonc5c4)nc32)cc1	50.4*	2.9	1.2	-2.1	2.9	2.1
C#CCCC(=O)O[C@H]1CCC[C@@]2(C(=O)N(Cc3ccccc3)c3ccccc32)[C@H]1NC(=O)CCc1ccccc1	nt	nt	1.6	nt	nt	nt
COc1ccc(C(=O)Nc2nc3ccccc3s2)c(OC)c1	21.8*	7.1	-7.8	-14.0	0.4	54.9*
COc1ccc(/C=C/C(=O)N(C)C2CCS(=O)(=O)C2)cc1OC (stereo not given)	15.4*	2.0	10.9	-3.4	2.9	-5.1
c1ccc(-c2cn3nc(-c4ccccc4)cnc3n2)cc1	4.7	nt	12.0	1.5	-4.3	nt
COC(=O)c1sccc1NC(=O)c1ccc(OC)cc1OC	24.8*	4.1	-0.2	-0.2	-3.3	-3.7
Cc1ccc(S(=O)(=O)Nc2ccc3c(c2)C(=O)c2ccccc2-3)cc1	nt	nt	1.2	nt	nt	nt
COc1ccc(S(=O)(=O)/N=C2/NC(=O)/C(=C\c3cc(OC)c(OC)cc3[N+](=O)[O-])S2)cc1	-5.6	11.1	-6.0	33.1	4.0	nt
SMILES	PAD4 inh	Apaf-1 inh	TDP2 absorb	GSTO1 counter	CTSL1 counter	PAD4 FP conf
COC(=O)CC#C[C@H](C)[C@@H](NS(C)(=O)=O)C1CCCCC1	nt	nt	4.4	nt	nt	nt
COc1ccc(C2CC(c3cccs3)=Nc3ccccc3S2)cc1 (stereo not given)	21.3*	-1.9	-6.7	-1.5	-0.2	2.2
COc1cc(C#N)c(N=C(SCC#N)N2CCOCC2)cc1OC	24.9*	4.0	-7.9	13.3	7.0	28.2*
Cn1c(O)c(N=NC(=S)Nc2ccccc2F)c2cc(S(=O)(=O)N3CCOCC3)ccc21	nt	nt	10.7	nt	nt	nt
O=C(CCn1nnc2ccccc21)N1CCN(c2cccc(C(F)(F)F)c2)CC1	nt	nt	-6.9	nt	nt	nt
CS(=O)(=O)c1ccccc1-c1nnc(NC(=O)c2ccc3ncsc3c2)o1	22.0*	5.7	8.7	4.0	8.5	8.6
COCCCNC(=O)CSc1nnc(-c2ccncc2)n1-c1ccc(OC)cc1	nt	nt	-3.0	nt	nt	nt
Brc1ccc(-c2csc(N3CCNCC3)n2)cc1	nt	nt	-7.7	nt	nt	nt
C=CCC(CC=C)(NC(=O)c1ccccc1C)c1ccccc1	16.6*	0.6	-12.3	12.1	1.0	7.6
COc1ccc(-c2nc(C(=O)NCCCN3CCOCC3)cc3c2[nH]c2ccccc23)cc1OC	59.0*	33.0	-2.5	-15.8	0.6	67.4*
CSCc1cccc(C(=O)OC(C)C(=O)Nc2c(C)n(C)n(-c3ccccc3)c2=O)c1 (stereo not given)	24.1*	14.8	-1.1	nt	nt	5.8
Cc1sc2ncnc(Sc3nnnn3-c3ccccc3)c2c1C	27.9*	3.2	-3.1	-6.1	7.6	16.6*
CCOC(=O)c1c(-c2ccccc2)csc1NC(=O)CCN1C(=O)c2ccccc2C1=O	3.0	8.6	1.7	-1.4	0.5	nt
CCCCOCCCNC(=O)C[C@@H]1C[C@]2(C(=O)OCC)CCC3=C2N(CCC3)C1=O	nt	nt	8.2	nt	nt	nt
CC(=O)N1C[C@@H](CO)[C@@H](N(C)C(=O)Nc2cccc3ccccc23)C[C@H]1c1ccccc1	nt	nt	5.1	nt	nt	nt
CC(=O)N1CCOc2ccc(S(=O)(=O)NCc3ccc(C)cc3)cc21	-3.1	-0.6	3.4	3.2	1.6	nt
COc1ccc(C2C(C#N)=C(N)N(N(C)C)C3=C2C(=O)CCC3)cc1 (stereo not given)	89.5*	-2.0	5.5	3.1	1.3	2.8
Cc1ccc(S(=O)(=O)N(C(=O)c2ccco2)c2cc3sc(=O)oc3c3ccccc23)cc1	21.1*	22.1	-2.9	66.1*	1.1	8.5
CCOC(=O)CNC(=O)c1sc(NC(=O)c2cccc(F)c2)nc1C	25.3*	4.2	8.5	1.1	5.2	2.2
COC(=O)c1ccccc1-c1c2ccc(=N)cc-2oc2cc(N)ccc12	+	-332.4	-4.2	nt	nt	144.9*
CC(=O)O[C@@H]1CCC[C@@]2(C(=O)Nc3ccccc32)[C@H]1NC(=O)C(C)C	nt	nt	-2.9	nt	nt	nt
CCC1C(=O)N=C(SCC(=O)Nc2ccc(S(N)(=O)=O)cc2)NC1=O (stereo not given)	15.5*	12.9	-7.3	9.7	5.8	11.4
CCOC(=O)c1c(C)[nH]c(C(=O)CN2CCN(CC)CC2)c1C	2.9	-20.6	10.2	8.7	-1.7	nt
C[C@@H]1C=CCCO[C@]12C(=O)N(CC1CC1)c1ccccc12	nt	nt	-1.8	nt	nt	nt
